According to ChEMBL document CHEMBL1130978, “Discovery of FR115092: a novel antinephritic agent” (1998):

System: Mus musculus
Assay: Inhibition of proteinuria in the graft-versus-host disease mice following 100 mg/kg p.o. administration.
Type: functional
Conditions: route oral
How it was run: (§1)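 Chronic GVHD induced in 6-week-old female ([…] x DBA/2)F1 mice by two injections of DBA/2 spleen cells (5 x 10^7 cells each), given 5 days apart. Oral dosing once daily for 8 weeks, starting 3 days after the second injection. Urinary albumin measured after the last dose by single radial immunodiffusion with rabbit anti-mouse serum albumin antiserum. Ten mice per group. Value reported as % inhibition of proteinuria.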

SMILES	inhibition in vivo at 100 mg/kg [%]
Nc1ccc([S+]([O-])c2cnc(N)s2)cc1 (stereo not given)	79
Nc1ccc(NS(=O)(=O)c2ccc(N)cc2)cc1	54
CS(=O)(=O)Nc1ccc(C(=O)c2ccc(N)cc2)cc1	< 50
Nc1ccc([S+]([O-])c2ccc(N)cc2)cc1	95
Nc1ccc([S+]([O-])c2ncccn2)cc1 (stereo not given)	99
Cc1cc(C(=O)c2ccc(N)cc2)cc(C)c1N	99
Cc1cc(C(=O)c2ccc(N)cc2)ccc1N	100
Nc1ccc(C(=O)c2cccc(N)c2)cc1	< 50
Nc1ccc(NC(=O)c2ccc(N)cc2)cc1	< 50
Nc1ccc(C(=O)c2ccncc2)cc1	89
NC(=O)Nc1ccc(C(=O)c2ccc(N)cc2)cc1	< 50
Nc1ccc(Oc2ccc(N)cc2)cc1	93
Nc1ncc(Sc2ccccn2)s1	90
Cn1ccnc1[S+]([O-])c1ccc(N)cc1 (stereo not given)	< 50
Nc1ccc(C(=O)c2ccc(N)cc2)cc1	95
Nc1ncc([S+]([O-])c2ccccn2)s1 (stereo not given)	98
Nc1ncc(S(=O)(=O)c2ccccn2)s1	92
Nc1ccc(Sc2ccc(N)cc2)cc1 [4,4'-THIODIANILINE]	70
Nc1ccc(S(=O)(=O)c2ccc(N)cc2)cc1 [DAPSONE]	95

System: Mus musculus
Assay: Compound was tested for the inhibition of proteinuria in the graft-versus-host disease (GVHD) in mice at 100 mg/kg p.o.; 8/10 mice died
Type: functional
Conditions: route oral

SMILES	inhibition in vivo at 100 mg/kg [%]
Nc1ncc([S+]([O-])c2ccncc2)s1 (stereo not given)	100

System: Mus musculus
Assay: Antinephritic activity on chronic graft-versus-host disease (GVHD) in mice at 32 mg/kg p.o.
Type: functional
Conditions: route oral
How it was run: as §1

SMILES	inhibition in vivo at 32 mg/kg [%]
Nc1ncc(S(=O)(=O)c2ccccn2)s1	29
Nc1ccc(S(=O)(=O)c2ccc(N)cc2)cc1 [DAPSONE]	< 50

System: Mus musculus
Assay: Antinephritic activity on chronic graft-versus-host disease (GVHD) in mice at 10 mg/kg p.o.
Type: functional
Conditions: route oral
How it was run: as §1

SMILES	inhibition in vivo at 10 mg/kg [%]
Nc1ncc(S(=O)(=O)c2ccccn2)s1	63
Nc1ccc(S(=O)(=O)c2ccc(N)cc2)cc1 [DAPSONE]	< 50

System: Mus musculus
Assay: Compound was tested for the inhibition of proteinuria in the graft-versus-host disease (GVHD) in mice at 100 mg/kg p.o.; 9/10 mice died
Type: functional
Conditions: route oral

SMILES	inhibition in vivo at 100 mg/kg [%]
Nc1ccc([S+]([O-])c2ccncc2)cc1 (stereo not given)	< 50
